High-throughput results (PubChem)
This is one part of a sample in which hits are shown more often than they occur.
GAA850 FXN act = FXN promoter activators, primary screen, cell-based, luciferase luminescence, HEK293 lucGAA850; HEK293 lucGAA850 FXN promoter luciferase reporter, 24 h; percent of 10 µM SAHA response; activation, % at 6 µM; 0.56% of 360,000 active; AID 540364, 2011;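 active means activation above the average of all compounds screened plus 3 SD, cutoff fixed separately per campaign, cut at about 7.5% in these data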
UPR XBP1 act = activators of adaptive XBP1 UPR arm, primary screen, cell-based, CHO-XBP1 luciferase reporter, luminescence, uHTS. IRE1-XBP1 UPR activation; percent of tunicamycin response, DMSO as zero. activation, % at 20 µM. 0.33% of 330,000 active. AID 463104, 2010;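 active means versus positive control, 20 µM dose yields 30% or more activation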
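Test system: CHO-XBP1 luciferase reporter cells | Buffer or medium: Serum-containing F12 medium, 10% FBS | Schedule: 6 h compound exposure at 37 °C, 5% CO2 | Detection: Steady-Glo luciferase glow luminescence, 10 min after reagent addition | Read-out basis: Activation, % of tunicamycin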
CHOP inhibitor = inhibitors of CHOP promoter induction, primary screen, cell-based, unfolded protein response, luciferase reporter; CHO-K1 CHOP-promoter luciferase, tunicamycin-induced, 15-18 h; inhibition, % at 10 µM; 3.8% of 220,000 active; AID 2732, 2010;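 active means compounds that reduced the stress-induced luciferase reporter signal by more than about 70% of percent inhibition, limit read from the data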
CHOP UPR activ = activators of apoptotic CHOP UPR arm, primary screen, cell-based, CHO-CHOP luciferase reporter, luminescence, uHTS; activation, % at 10 µM; UPR activation; percent of tunicamycin response over DMSO baseline; 0.34% of 330,000 active; AID 449763, 2010;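 active means at 10 µM dose, activation of 40% or more, normalized to positive control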
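assay system = CHO CHOP reporter cells | amount = 500 CHO-CHOP cells per well | buffer or medium = F12 with 10% FBS | incubation = 16-18 h cell attachment, then 6 h compound exposure, 37 °C | detection = luminescence read with Steady-Glo | read-out = percent activation relative to tunicamycin control | controls = tunicamycin high control, DMSO low control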
A number is an active result.

O=c1c2ccccc2sn1-c1ccc(Cl)cc1Cl was read as GAA850 FXN act inactive.
`Cc1ccccc1NC(=O)COC(=O)/C=C/c1cn(-c2ccccc2)nc1-c1cccnc1` gave GAA850 FXN act inactive, UPR XBP1 act inactive, CHOP inhibitor inactive and CHOP UPR activ inactive.
`CC(C)CN1C(=O)/C(=C(/C#N)C(=O)NC2CCCCC2)c2ccccc21` gave GAA850 FXN act inactive, UPR XBP1 act inactive, CHOP inhibitor 92.0 and CHOP UPR activ inactive.
COC(=O)c1ccc(C)cc1 was read as GAA850 FXN act inactive, UPR XBP1 act inactive and CHOP UPR activ inactive.
For N/C(=N\c1nc2ccccc2o1)NC(=O)c1ccccc1F the results were GAA850 FXN act inactive, UPR XBP1 act inactive, CHOP inhibitor inactive and CHOP UPR activ inactive.
COc1ccc(/C=C/C(=O)c2ccc(Cl)s2)cc1O was read as GAA850 FXN act inactive, UPR XBP1 act inactive, CHOP inhibitor 85 and CHOP UPR activ inactive.
For CCN1/C(=C/c2cccc[n+]2C)Sc2ccc(OC)cc21 the results were GAA850 FXN act inactive, UPR XBP1 act inactive and CHOP UPR activ inactive.
For O=C(CCCN1C(=O)/C(=C/c2ccccc2Cl)SC1=S)NNC(=O)c1ccccc1Cl the results were GAA850 FXN act inactive, UPR XBP1 act inactive, CHOP inhibitor 95.2 and CHOP UPR activ inactive.
CNc1ccc(Br)cc(C(=O)/C=C/c2ccc(OC)cc2OC)c1=O was read as GAA850 FXN act inactive, UPR XBP1 act inactive, CHOP inhibitor inactive and CHOP UPR activ inactive.
CC(=O)Nc1cccc(-c2ccnc3c2CC(C)(C(=O)Nc2cccnc2)O3)c1 (centres undefined) was read as GAA850 FXN act inactive.
Screening O=C(Nc1ccc(Cl)cc1)/C(=C/c1ccc([N+](=O)[O-])cc1)c1nc2ccccc2s1 returned CHOP inhibitor 104.7.
`COC(=O)c1ccc(CNC(=O)COC(=O)C2CCC(C(C)(C)C)CC2)cc1` (centres undefined) gave GAA850 FXN act inactive, UPR XBP1 act inactive, CHOP inhibitor 93 and CHOP UPR activ inactive.
CCCCCCCc1ccc(-c2ccc(O)cc2)nc1 was read as GAA850 FXN act inactive, UPR XBP1 act inactive, CHOP inhibitor 95.7 and CHOP UPR activ inactive.
For CCOc1ccc(NCC(=O)Nc2ccc(C)cc2C)cc1 the results were GAA850 FXN act inactive, UPR XBP1 act inactive, CHOP inhibitor inactive and CHOP UPR activ inactive.
Screening O=c1c2ccccc2nc2n1CCS2(=O)=O returned GAA850 FXN act inactive, UPR XBP1 act inactive, CHOP inhibitor 84 and CHOP UPR activ inactive.
Screening CC(=O)N(C)Cc1ccc(C(=O)CSc2nnc(C3CC3)n2C2CC2)cc1 returned GAA850 FXN act inactive, UPR XBP1 act inactive and CHOP UPR activ inactive.
Screening COc1cccc(NC(=O)Nc2nnc(N3C(C)CCCC3C)s2)c1 (centres undefined) returned GAA850 FXN act inactive, UPR XBP1 act inactive, CHOP inhibitor inactive and CHOP UPR activ inactive.
`CCc1ccc(NC(=O)CCc2nc3cccnc3n2Cc2ccc(OC)cc2)cc1` gave GAA850 FXN act inactive, UPR XBP1 act inactive, CHOP inhibitor 92 and CHOP UPR activ inactive.
`CCc1ccc(NC(=O)CSc2nc3cc(C(=O)OC)ccc3c(=O)n2CC2CCCO2)cc1` (centres undefined) gave GAA850 FXN act inactive, UPR XBP1 act inactive, CHOP inhibitor 94 and CHOP UPR activ inactive.
`Cc1cc(F)ccc1-c1cc(C(=O)NCc2ccco2)[nH]n1` gave GAA850 FXN act inactive.
COCCN=c1scc(-c2ccco2)n1/N=C/c1ccc(O)c(O)c1O was read as GAA850 FXN act inactive, UPR XBP1 act inactive, CHOP inhibitor inactive and CHOP UPR activ inactive.
Screening O=C(CN1CCN(c2ccccc2)CC1)Nc1ccc(OCc2ccccc2)cc1 returned GAA850 FXN act inactive, UPR XBP1 act inactive, CHOP inhibitor 86 and CHOP UPR activ inactive.
For CCOC(=O)N1CCN(CC(=O)Nc2ccc(Oc3ccccc3)cc2)CC1 the results were GAA850 FXN act inactive, UPR XBP1 act inactive, CHOP inhibitor 82 and CHOP UPR activ inactive.
COc1nc(Nc2nc3ccccc3c(=O)[nH]2)nc2ccc(C)cc12 was read as GAA850 FXN act inactive, UPR XBP1 act inactive, CHOP inhibitor 88.4 and CHOP UPR activ inactive.
Screening CCCCCCNS(=O)(=O)c1ccc(Cl)s1 returned GAA850 FXN act inactive, UPR XBP1 act inactive, CHOP inhibitor 87 and CHOP UPR activ inactive.
Screening N#CC(c1cccc(Cl)c1)c1ccc2c(C(F)(F)F)cc(C(F)(F)F)nc2n1 (centres undefined) returned GAA850 FXN act inactive, UPR XBP1 act inactive, CHOP inhibitor 102 and CHOP UPR activ inactive.
Screening CCCCSc1nc(C)cc(SCC(=O)N/N=C/c2cccc(OC)c2O)n1 returned GAA850 FXN act inactive, UPR XBP1 act inactive, CHOP inhibitor 74.6 and CHOP UPR activ inactive.
`COc1cccc(CN2CCC2(C)C(=O)Nc2cccc(NS(C)(=O)=O)c2)c1OC` (centres undefined) gave GAA850 FXN act inactive.
For O=C(COc1ccc(Br)cc1Cl)NC(=O)NCc1ccccc1 the results were GAA850 FXN act inactive, UPR XBP1 act inactive, CHOP inhibitor 80 and CHOP UPR activ inactive.
CCOc1ccccc1OCC(=O)NCc1ccco1 was read as GAA850 FXN act inactive, UPR XBP1 act inactive, CHOP inhibitor 77 and CHOP UPR activ inactive.
For Cc1ccc(NC(NC(=O)c2cccs2)C(Cl)(Cl)Cl)cc1C (centres undefined) the results were GAA850 FXN act inactive, UPR XBP1 act inactive, CHOP inhibitor 80 and CHOP UPR activ inactive.
For CC1(C(=O)NS(=O)(=O)c2ccc(C#N)cc2)CCN1C(=O)Cc1cc(F)ccc1F (centres undefined) the results were GAA850 FXN act inactive.
For CCCCOc1ccc(/C=C/C(=O)Nc2ccc([N+](=O)[O-])cc2C)cc1 the results were GAA850 FXN act inactive, UPR XBP1 act inactive, CHOP inhibitor 79.6 and CHOP UPR activ inactive.
`CCOc1ccc(NC(=O)Nc2cccc(C(=O)O)c2)cc1` gave GAA850 FXN act inactive, UPR XBP1 act inactive, CHOP inhibitor 93.2 and CHOP UPR activ inactive.
CCn1c(SCC(=O)Nc2nc3ccccc3s2)nnc1-c1ccc(Br)cc1 was read as GAA850 FXN act inactive, UPR XBP1 act inactive, CHOP inhibitor inactive and CHOP UPR activ inactive.
`CCOC(=O)c1cc(-c2ccccc2)n(CC(=O)Nc2ccc(OC)c(OC)c2)c1C` gave GAA850 FXN act inactive, UPR XBP1 act inactive, CHOP inhibitor 100.1 and CHOP UPR activ inactive.
Screening COc1cc2c(c(OC)c1OC)-c1ccc(NCc3ccccc3)c(=O)cc1C(NC(C)=O)CC2 (centres undefined) returned GAA850 FXN act inactive.
`CC1=CC(=NOC(=O)c2cccc([N+](=O)[O-])c2)C=C(C)C1=O` gave GAA850 FXN act inactive, UPR XBP1 act inactive, CHOP inhibitor inactive and CHOP UPR activ inactive.
`CCOc1ccc(-c2nc(CSCC(=O)N3CCN(c4cccc(OC)c4)CC3)c(C)o2)cc1` gave GAA850 FXN act inactive, UPR XBP1 act inactive, CHOP inhibitor 74.2 and CHOP UPR activ inactive.
`COc1ccc(Nc2nc(NCc3ccco3)nc(N)c2[N+](=O)[O-])cc1` gave GAA850 FXN act inactive, UPR XBP1 act inactive, CHOP inhibitor inactive and CHOP UPR activ inactive.
